Measured values from ChEMBL document CHEMBL3259739, “Synthesis and structure-activity relationship of trisubstituted thiazoles as Cdc7 kinase inhibitors” (Eur J Med Chem, 2014).

Tests used:
[1] = biological target: ALK tyrosine kinase receptor (Homo sapiens) (UniProt Q9UM73); assay: Inhibition of ALK (unknown origin) at 1 uM relative to control; values are per cent of control
[2] = biological target: T1, Aurora kinase A (Homo sapiens) (UniProt O14965); assay: Inhibition of AURKA (unknown origin) at 1 uM relative to control; values are per cent of control
T1 sequence (whole entry): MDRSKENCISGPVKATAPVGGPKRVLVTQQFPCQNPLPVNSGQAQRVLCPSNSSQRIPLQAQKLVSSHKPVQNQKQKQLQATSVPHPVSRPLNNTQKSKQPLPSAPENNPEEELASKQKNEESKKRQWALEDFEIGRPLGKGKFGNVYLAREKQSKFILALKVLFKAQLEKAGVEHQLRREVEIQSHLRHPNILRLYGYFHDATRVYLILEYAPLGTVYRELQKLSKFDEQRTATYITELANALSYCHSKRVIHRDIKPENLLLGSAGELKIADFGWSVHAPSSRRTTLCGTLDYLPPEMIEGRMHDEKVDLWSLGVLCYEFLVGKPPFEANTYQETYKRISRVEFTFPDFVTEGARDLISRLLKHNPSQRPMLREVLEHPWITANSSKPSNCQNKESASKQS

[3] = biological target: Ribosomal protein S6 kinase alpha-5 (Homo sapiens) (UniProt O75582); assay: Inhibition of RPS6KA5 (unknown origin) at 1 uM relative to control; conditions: values are per cent of control
[4] = biological target: Casein kinase II subunit alpha (Homo sapiens) (UniProt P68400); assay: Inhibition of CSNK2A1 (unknown origin) at 1 uM relative to control; values are per cent of control
[5] = biological target: T2, Mitogen-activated protein kinase 12 (Homo sapiens) (UniProt P53778); assay: Inhibition of p38-gamma (unknown origin) at 1 uM relative to control; values are per cent of control
T2 sequence (whole entry): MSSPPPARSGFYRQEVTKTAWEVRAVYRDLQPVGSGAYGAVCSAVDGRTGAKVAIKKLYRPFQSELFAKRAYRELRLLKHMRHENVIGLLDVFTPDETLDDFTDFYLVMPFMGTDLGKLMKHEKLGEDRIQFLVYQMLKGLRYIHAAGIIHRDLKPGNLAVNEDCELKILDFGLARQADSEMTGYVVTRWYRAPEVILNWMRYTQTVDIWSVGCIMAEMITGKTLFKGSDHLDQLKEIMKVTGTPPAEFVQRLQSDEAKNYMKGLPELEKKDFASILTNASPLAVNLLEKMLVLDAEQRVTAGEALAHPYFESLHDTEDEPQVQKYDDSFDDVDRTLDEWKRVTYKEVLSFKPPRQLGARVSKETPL

[6] = biological target: Non-receptor tyrosine-protein kinase TYK2 (Homo sapiens) (UniProt P29597); assay: Inhibition of JH1 catalytic domain of TYK2 (unknown origin) at 1 uM relative to control; conditions: values are per cent of control
Procedure, shortened: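 Competitive binding panel (KinomeSCAN) of 100 kinases, with compound tested at 1 µM in duplicate. The read-out was percent inhibition relative to control.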

[7] = biological target: Angiopoietin-1 receptor (Homo sapiens) (UniProt Q02763); assay: Inhibition of TIE2 (unknown origin) at 1 uM relative to control; conditions: values are per cent of control
Procedure, shortened: (§1)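 KinomeSCAN competitive binding panel of 100 kinases; compounds tested at 1 µM in duplicate; read-out is percent […] control.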

[8] = biological target: T3, Interleukin-1 receptor-associated kinase 4 (Homo sapiens) (UniProt Q9NWZ3); assay: Inhibition of IRAK4 (unknown origin) at 1 uM relative to control; values are per cent of control
T3 sequence (whole entry): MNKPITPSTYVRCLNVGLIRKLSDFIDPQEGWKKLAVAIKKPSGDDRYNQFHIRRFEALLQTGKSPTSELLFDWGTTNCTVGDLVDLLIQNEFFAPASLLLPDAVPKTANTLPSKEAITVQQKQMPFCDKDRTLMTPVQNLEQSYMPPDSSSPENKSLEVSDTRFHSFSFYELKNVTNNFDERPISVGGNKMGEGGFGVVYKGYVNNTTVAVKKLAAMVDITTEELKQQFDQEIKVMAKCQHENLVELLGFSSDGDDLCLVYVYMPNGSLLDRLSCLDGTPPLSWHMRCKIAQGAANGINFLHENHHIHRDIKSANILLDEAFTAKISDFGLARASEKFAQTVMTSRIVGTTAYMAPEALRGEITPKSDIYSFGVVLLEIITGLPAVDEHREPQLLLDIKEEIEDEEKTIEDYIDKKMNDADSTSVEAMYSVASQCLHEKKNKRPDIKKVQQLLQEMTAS

[9] = biological target: Serine/threonine-protein kinase PLK1 (Homo sapiens) (UniProt P53350); assay: Inhibition of PLK1 (unknown origin) at 1 uM relative to control; conditions: values are per cent of control
Procedure, shortened: as §1

[10] = biological target: Dual specificity tyrosine-phosphorylation-regulated kinase 1B (Homo sapiens) (UniProt Q9Y463); assay: Inhibition of DYRK1B (unknown origin) at 1 uM relative to control; values are per cent of control
[11] = biological target: Mast/stem cell growth factor receptor Kit (Homo sapiens) (UniProt P10721); assay: Inhibition of KIT (unknown origin) at 1 uM relative to control; values are per cent of control
[12] = biological target: Rho-associated protein kinase 2 (Homo sapiens) (UniProt O75116); assay: Inhibition of ROCK2 (unknown origin) at 1 uM relative to control; conditions: values are per cent of control
Procedure, shortened: as §1

[13] = biological target: Serine/threonine-protein kinase MARK1 (Homo sapiens) (UniProt Q9P0L2); assay: Inhibition of MARK1 (unknown origin) at 1 uM relative to control; values are per cent of control
Serine/threonine-protein kinase MARK1 (Homo sapiens), sequence (Q9P0L2 whole entry, looked up): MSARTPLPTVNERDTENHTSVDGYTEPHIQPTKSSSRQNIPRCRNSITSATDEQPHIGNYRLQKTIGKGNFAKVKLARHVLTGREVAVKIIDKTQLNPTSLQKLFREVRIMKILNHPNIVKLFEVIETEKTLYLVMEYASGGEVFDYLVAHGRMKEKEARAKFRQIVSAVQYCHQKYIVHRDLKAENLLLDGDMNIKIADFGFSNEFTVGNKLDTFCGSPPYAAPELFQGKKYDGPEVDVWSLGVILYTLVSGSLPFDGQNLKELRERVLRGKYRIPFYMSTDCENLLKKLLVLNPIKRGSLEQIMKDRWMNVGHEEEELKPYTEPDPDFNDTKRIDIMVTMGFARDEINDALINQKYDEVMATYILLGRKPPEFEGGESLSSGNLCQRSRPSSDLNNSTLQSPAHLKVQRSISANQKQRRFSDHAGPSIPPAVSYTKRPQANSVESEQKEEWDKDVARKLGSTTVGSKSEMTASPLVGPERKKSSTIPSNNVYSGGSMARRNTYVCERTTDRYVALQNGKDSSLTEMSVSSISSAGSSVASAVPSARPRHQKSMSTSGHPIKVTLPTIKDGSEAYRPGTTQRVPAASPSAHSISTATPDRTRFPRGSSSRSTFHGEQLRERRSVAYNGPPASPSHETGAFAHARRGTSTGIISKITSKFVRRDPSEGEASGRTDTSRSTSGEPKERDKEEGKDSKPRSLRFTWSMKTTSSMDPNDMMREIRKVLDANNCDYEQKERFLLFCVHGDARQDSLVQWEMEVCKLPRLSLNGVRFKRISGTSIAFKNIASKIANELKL

Casein kinase II subunit alpha (Homo sapiens), sequence (P68400 whole entry, looked up): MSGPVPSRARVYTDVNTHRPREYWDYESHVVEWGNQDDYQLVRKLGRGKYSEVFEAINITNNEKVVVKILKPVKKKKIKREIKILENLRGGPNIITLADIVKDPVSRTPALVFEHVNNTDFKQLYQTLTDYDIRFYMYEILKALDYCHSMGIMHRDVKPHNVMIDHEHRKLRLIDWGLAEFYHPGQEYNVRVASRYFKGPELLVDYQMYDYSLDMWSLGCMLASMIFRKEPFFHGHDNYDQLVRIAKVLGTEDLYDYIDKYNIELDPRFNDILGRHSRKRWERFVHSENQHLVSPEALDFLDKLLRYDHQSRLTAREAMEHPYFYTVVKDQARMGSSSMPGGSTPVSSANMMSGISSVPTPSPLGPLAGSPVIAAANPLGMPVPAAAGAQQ
Angiopoietin-1 receptor (Homo sapiens), sequence (Q02763 whole entry): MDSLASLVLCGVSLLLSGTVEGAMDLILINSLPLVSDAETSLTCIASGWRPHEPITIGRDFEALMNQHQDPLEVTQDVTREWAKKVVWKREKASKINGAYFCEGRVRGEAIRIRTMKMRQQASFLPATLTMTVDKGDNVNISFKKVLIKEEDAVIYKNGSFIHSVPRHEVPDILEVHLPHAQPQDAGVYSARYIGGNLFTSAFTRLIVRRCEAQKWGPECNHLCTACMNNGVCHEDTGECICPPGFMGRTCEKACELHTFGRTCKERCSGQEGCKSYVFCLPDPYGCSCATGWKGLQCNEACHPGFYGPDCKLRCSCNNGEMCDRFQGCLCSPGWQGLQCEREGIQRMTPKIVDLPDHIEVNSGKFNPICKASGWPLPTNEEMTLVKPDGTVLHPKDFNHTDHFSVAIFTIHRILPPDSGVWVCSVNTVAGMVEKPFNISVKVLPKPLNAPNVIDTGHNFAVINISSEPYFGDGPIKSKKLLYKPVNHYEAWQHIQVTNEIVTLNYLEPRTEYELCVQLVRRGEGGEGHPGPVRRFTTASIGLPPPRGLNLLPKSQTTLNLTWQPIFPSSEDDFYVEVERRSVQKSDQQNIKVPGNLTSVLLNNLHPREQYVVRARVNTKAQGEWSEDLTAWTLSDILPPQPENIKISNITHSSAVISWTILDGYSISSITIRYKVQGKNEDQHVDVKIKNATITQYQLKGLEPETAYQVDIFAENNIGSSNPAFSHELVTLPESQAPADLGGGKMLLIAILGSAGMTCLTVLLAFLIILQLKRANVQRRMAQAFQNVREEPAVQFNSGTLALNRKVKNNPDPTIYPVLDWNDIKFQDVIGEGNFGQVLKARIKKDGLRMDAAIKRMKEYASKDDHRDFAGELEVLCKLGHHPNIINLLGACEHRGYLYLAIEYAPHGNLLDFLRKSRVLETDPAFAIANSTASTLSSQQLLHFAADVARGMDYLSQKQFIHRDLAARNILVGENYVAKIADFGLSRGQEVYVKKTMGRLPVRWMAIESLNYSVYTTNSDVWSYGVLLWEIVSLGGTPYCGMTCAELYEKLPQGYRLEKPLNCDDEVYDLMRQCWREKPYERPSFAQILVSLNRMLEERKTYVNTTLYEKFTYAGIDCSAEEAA
Rho-associated protein kinase 2 (Homo sapiens), sequence (O75116 whole entry, looked up): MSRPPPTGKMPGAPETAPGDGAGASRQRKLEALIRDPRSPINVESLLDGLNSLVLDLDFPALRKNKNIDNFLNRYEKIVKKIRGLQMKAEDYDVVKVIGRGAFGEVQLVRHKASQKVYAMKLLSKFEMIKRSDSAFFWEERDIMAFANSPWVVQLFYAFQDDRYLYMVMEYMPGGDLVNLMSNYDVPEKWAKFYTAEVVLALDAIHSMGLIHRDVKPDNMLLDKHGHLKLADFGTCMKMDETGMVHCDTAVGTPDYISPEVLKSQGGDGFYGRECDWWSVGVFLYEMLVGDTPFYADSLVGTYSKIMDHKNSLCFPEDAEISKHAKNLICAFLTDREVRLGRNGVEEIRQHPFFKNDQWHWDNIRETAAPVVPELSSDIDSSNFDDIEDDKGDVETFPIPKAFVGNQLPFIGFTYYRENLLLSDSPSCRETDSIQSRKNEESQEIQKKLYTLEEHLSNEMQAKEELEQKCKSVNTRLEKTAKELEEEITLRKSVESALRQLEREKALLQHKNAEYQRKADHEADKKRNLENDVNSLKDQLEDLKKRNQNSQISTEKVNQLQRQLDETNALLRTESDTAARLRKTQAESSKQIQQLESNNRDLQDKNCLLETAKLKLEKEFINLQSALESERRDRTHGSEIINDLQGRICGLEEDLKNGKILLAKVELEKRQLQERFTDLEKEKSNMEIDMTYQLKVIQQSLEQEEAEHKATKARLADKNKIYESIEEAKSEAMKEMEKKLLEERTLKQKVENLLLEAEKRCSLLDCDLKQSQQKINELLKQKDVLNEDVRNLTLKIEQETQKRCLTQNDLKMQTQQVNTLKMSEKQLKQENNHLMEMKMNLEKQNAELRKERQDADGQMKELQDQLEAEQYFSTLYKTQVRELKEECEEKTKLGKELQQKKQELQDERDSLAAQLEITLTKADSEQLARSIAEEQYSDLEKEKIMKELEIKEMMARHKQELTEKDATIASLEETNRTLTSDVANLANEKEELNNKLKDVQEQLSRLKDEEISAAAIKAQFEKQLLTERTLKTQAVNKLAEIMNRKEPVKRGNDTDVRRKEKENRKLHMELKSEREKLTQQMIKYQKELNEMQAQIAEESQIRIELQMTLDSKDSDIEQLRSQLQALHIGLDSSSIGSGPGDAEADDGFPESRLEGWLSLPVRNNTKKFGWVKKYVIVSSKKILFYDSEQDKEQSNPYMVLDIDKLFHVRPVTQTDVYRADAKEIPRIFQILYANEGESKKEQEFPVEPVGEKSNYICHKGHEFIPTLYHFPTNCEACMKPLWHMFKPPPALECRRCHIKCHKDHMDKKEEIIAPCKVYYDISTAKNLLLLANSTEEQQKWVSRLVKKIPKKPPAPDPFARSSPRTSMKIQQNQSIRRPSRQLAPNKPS
Dual specificity tyrosine-phosphorylation-regulated kinase 1B (Homo sapiens), sequence (Q9Y463 whole entry, looked up): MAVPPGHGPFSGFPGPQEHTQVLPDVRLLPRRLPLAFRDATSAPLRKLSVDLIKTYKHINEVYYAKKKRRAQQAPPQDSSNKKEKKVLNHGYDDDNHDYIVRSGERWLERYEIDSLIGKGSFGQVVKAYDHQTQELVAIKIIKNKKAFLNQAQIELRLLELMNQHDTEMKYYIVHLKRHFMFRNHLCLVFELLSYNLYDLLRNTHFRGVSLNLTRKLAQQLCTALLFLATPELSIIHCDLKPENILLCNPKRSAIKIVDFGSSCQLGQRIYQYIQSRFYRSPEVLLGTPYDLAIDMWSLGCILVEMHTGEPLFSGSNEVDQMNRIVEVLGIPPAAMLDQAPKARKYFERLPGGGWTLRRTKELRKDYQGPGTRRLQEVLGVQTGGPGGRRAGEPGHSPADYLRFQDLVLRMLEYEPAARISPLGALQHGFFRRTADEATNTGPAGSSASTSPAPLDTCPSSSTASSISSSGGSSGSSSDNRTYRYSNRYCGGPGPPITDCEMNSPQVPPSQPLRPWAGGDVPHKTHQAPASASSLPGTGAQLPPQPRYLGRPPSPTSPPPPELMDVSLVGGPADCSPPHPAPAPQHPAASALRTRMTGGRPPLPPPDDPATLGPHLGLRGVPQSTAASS
Serine/threonine-protein kinase PLK1 (Homo sapiens), sequence (P53350 whole entry): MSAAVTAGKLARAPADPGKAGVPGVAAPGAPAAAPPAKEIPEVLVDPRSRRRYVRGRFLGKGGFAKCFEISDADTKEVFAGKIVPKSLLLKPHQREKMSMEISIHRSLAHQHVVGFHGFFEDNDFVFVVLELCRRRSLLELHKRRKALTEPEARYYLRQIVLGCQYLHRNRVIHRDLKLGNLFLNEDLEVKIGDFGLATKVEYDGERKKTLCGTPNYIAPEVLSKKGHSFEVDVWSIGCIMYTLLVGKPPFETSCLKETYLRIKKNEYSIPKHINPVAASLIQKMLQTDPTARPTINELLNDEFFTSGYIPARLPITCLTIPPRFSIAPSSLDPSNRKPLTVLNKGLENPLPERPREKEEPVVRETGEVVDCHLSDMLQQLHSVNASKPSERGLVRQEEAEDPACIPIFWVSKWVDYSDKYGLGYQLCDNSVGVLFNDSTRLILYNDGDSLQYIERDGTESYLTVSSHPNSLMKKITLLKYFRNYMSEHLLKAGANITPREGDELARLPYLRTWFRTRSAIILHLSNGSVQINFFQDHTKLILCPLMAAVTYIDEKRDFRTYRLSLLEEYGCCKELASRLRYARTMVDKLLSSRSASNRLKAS

| residual activity [1] [%] | residual activity [2] [%] | residual binding, % of control [3] [%] | residual activity [4] [%] | residual activity [5] [%] | residual binding, % of control [6] [%] | residual binding, % of control [7] [%] | residual activity [8] [%] | residual binding, % of control [9] [%] | residual activity [10] [%] | residual activity [11] [%] | residual binding, % of control [12] [%] | residual activity [13] [%] | Compound |
| --- | --- | --- | --- | --- | --- | --- | --- | --- | --- | --- | --- | --- | --- |
| 86 | 100 | 100 | 50 | 100 | 100 | 67 | 100 | 100 | 86 | 100 | 92 | 100 | CCOC(=O)c1sc(-c2ccncc2)nc1O |
| 63 | 55 | 100 | 95 | 91 | 94 | 99 | 100 | 88 | 0.3 | 78 | 27 | 100 | COc1ccc(-c2nc(-c3ccnc(N)n3)sc2C(N)=O)c(Cl)c1 |

| Compound | residual activity [1] [%] | residual activity [2] [%] | residual binding, % of control [3] [%] | residual activity [4] [%] | residual activity [5] [%] | residual binding, % of control [6] [%] | residual binding, % of control [7] [%] | residual activity [8] [%] | residual binding, % of control [9] [%] | residual activity [10] [%] | residual activity [11] [%] | residual binding, % of control [12] [%] | residual activity [13] [%] |
| --- | --- | --- | --- | --- | --- | --- | --- | --- | --- | --- | --- | --- | --- |
| NC(=O)c1sc(-c2ccnc(N)n2)nc1-c1ccc(Cl)cc1Cl | 100 | 77 | 100 | 66 | 65 | 100 | 82 | 91 | 100 | 0.4 | 75 | 34 | 100 |
